Screening results: PubChem, Sanford-Burnham Center for Chemical Genomics
A selection: hits, their analogues and other compounds. The true share with any hit is near 1.7%.
SUMO1-SIM PPI = modulators of SUMO1 protein-protein interactions, primary screen, biochemical, uHTS; SUMO1 binding to a labelled peptide, TR-FRET, 1 h; AID 602429, 2012; Small ubiquitin-related modifier 1 (Homo sapiens), P63165; inhibition, % at 20 µM; actives 0.33% (n = 360,000); in the data active = inhibition above about 37%
Target sequence (P63165 whole entry, looked up): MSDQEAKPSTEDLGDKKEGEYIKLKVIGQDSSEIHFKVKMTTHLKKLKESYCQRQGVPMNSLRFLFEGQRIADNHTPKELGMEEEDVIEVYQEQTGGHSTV
Scp1 inh = Scp-1 phosphatase inhibitors, primary screen, biochemical, colorimetric, uHTS; Recombinant Scp1, phosphopeptide, malachite green phosphate absorbance; inhibition, % at 20 µM; actives 0.88% (n = 340,000); AID 493091, 2011;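 active = inhibition above about 50% at 20 µM, limit read from the data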;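 note: plate controls were DMSO wells with enzyme for no effect and wells lacking enzyme for full effect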
Target sequence (Q9GZU7 76-261 limits assumed): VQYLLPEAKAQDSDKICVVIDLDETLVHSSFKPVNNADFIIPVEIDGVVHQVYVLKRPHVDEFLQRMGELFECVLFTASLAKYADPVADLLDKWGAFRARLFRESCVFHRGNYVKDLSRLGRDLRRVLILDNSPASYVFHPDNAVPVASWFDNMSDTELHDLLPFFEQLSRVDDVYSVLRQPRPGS
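Times: enzyme reaction 45 min at room temperature, colour 5 min, stabilisation 30 min. Material: SCP-1 catalytic fragment, aa 76-261. Medium: Acidic Tris acetate buffer with magnesium and detergent. Signal: colorimetric free-phosphate detection, absorbance 630 nm. Read-out basis: % inhibition of SCP-1 phosphate liberation. Reagent: Phosphorylated 17-residue peptide substrate.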
STEP block = STEP phosphatase inhibitors, primary screen, biochemical, fluorescence intensity, uHTS; Tyrosine-protein phosphatase non-receptor type 5 (Homo sapiens), P54829; recombinant STEP, OMFP fluorogenic substrate; actives 0.25% (n = 360,000); inhibition, % at 20 µM;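 active = inhibition at 20 µM, scaled per plate between control wells, above about 37%, limit read from the data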;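 note: 0% = DMSO with enzyme and substrate and 100% = substrate only without enzyme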
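System: STEP phosphatase, cell-free reaction; Buffer or medium: Bis-Tris pH 6.0 buffer with DTT, detergent; Incubation: 20 min at room temperature, dark; Measured by: fluorescence, 480/540 nm.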
DNMT1 block = human DNMT1 methyltransferase inhibitors, primary screen, biochemical, molecular beacon, fluorescence, HinP1I cleavage, uHTS; actives 0.83% (n = 360,000); inhibition (reported as % activation of signal), % at 10 µM; DNA (cytosine-5)-methyltransferase 1 (Homo sapiens), P26358; in the data active = inhibition above about 50%
LMPTP inh = LMPTP phosphatase inhibitors, primary screen, biochemical, fluorescence intensity, uHTS | recombinant LMPTP-A, OMFP fluorogenic substrate | actives 0.22% (n = 360,000) | AID 651560, 2012 | Low molecular weight phosphotyrosine protein phosphatase (Homo sapiens), P24666 | inhibition, % at 20 µM;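 active = compounds that cut the enzyme signal by at least half of the control window in the single-dose screen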;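 note: plate controls were DMSO wells with enzyme plus substrate for no effect and substrate without enzyme for full effect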
Target sequence (P24666 whole entry, looked up): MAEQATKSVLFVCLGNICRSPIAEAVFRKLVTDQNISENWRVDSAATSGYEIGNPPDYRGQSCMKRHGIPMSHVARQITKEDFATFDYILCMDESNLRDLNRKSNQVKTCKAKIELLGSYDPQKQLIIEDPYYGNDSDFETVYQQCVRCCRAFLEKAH
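test system = LMPTP-A | amount = 0.625 nM LMPTP-A final | reagent = fluorogenic phosphatase substrate OMFP at 400 µM final | incubation = 50 min at room temperature | benchmarks = no-enzyme low control, uninhibited high control | medium = Bis-Tris pH 6.0, DTT, detergent | signal = fluorescence intensity of OMFP turnover product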
Scp-1 conf = Scp-1 phosphatase inhibitors, retest, confirmation, biochemical, colorimetric, single concentration. AID 540281, 2011. inhibition, % at 20 µM. recombinant SCP-1 catalytic domain, phosphate release, malachite green absorbance. shares compounds with Scp1 inh. actives 61% (n = 2,500);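 note: plate controls were DMSO with enzyme for no effect and buffer wells lacking enzyme for full effect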
Scp-1 MG ctr = colorimetric readout interference by compounds, confirmation, artefact control for Scp-1 inhibitor project, biochemical, single concentration | apparent inhibition (interference), % at 20 µM | shares compounds with Scp1 inh | Colorimetric interference counterscreen, malachite green absorbance 630 nm | 2,500 tested, under 10 active;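 note: compounds added after enzyme reaction finished so only phosphate colour detection is probed; plate controls were DMSO wells with completed Scp-1 reaction for no effect and substrate wells lacking enzyme for full effect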
Scp-1 Tm shift = Scp-1 binding by thermal shift, confirmation, orthogonal assay for Scp-1 inhibitor project, biophysical, differential scanning fluorimetry. Recombinant SCP1, Sypro Orange thermal shift Tm. thermal shift relative to vanadate control, % at 40 µM. actives 25% (n = 1,500). AID 540329, 2011. shares compounds with Scp1 inh;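 active = substances whose mean melting-temperature shift, as a percentage of the reference inhibitor's shift, reaches about 5.3%, limit read from the data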;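 note: 0% = Tm of DMSO wells and 100% = Tm with sodium orthovanadate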
* = called active by the depositor; / = no result given.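 Rule for the calls, unless noted: active = inhibition of at least 30% at 20 µM; inactive = the rest.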

SMILES | SUMO1-SIM PPI | Scp1 inh | STEP block | DNMT1 block | LMPTP inh | Scp-1 conf | Scp-1 MG ctr | Scp-1 Tm shift
CCOc1ccc(C(=O)Nc2ccc(-c3cc4ccccc4oc3=O)c(C)c2)cc1[N+](=O)[O-] | 1.6 | 60.1* | 3.8 | 19.5 | 12.8 | 41.2* | -29.4 | 2.7
CCN(CC(=O)NC1CCS(=O)(=O)C1)S(=O)(=O)c1ccc(Br)cc1 (stereo not drawn) | 1.4 | 0.0 | -1.1 | 8.1 | -1.4 | / | / | /
Nc1cc2c(cc1[N+](=O)[O-])OCO2 | -11.4 | 57.6* | 4.3 | 24.2 | 19.2 | 58.0* | -5.2 | 4.4
CCCCNC(=O)COC(=O)c1c2c(nc3ccccc13)CCC2 | 2.0 | 61.8* | 7.7 | 43.9 | 4.4 | 46.1* | -6.5 | 8.4*
CC(C)NC(=O)C(=O)Nc1ccc2c(c1)N(S(=O)(=O)c1cccs1)CCC2 | -2.8 | -11.8 | -0.6 | -3.7 | 0.5 | / | / | /
O=C(Nc1ccc2nn(-c3ccccc3)nc2c1)c1ccc(Br)o1 | 1.4 | 92.7* | 17.4 | 76.0* | 41.7 | 90.2* | -6.5 | -12.0
COc1ccc(CSc2nc(O)cc(=O)n2CC(C)C)cc1F | -0.1 | 0.1 | -1.7 | 2.7 | 1.5 | / | / | /
CC1CCCC(NC(=O)C2CCN(S(=O)(=O)c3cccc4nonc34)CC2)C1C (stereo not drawn) | -2.5 | 69.0* | -0.9 | 3.6 | -1.2 | -8.4 | -16.7 | /
COc1cc(C(=O)Nc2cccc(C)c2C)ccc1OCC(=O)N1CCOCC1 | 0.0 | -9.8 | 1.0 | 1.3 | -1.9 | / | / | /
CCOCCCN1CC(C(=O)NCCc2ccccc2)CC1=O (stereo not drawn) | 0.2 | -2.7 | 0.3 | 1.8 | 0.0 | -14.1 | -16.1 | /
O=C(CCCCCCCC(=O)NNC(=O)Nc1ccccc1)NNC(=O)Nc1ccccc1 | -0.3 | 73.5* | 6.3 | 0.2 | 16.3 | 64.8* | -16.2 | -15.2
COc1ccc(C2CCCN2CC(O)COc2ccccc2C(C)C)cc1 (stereo not drawn) | -3.1 | 61.0* | 0.4 | 0.3 | 1.3 | -22.4 | -18.1 | /
COc1ccc(/C=N/NC(=O)CCn2c3ccccc3c3ccccc32)cc1O | -6.0 | 56.2* | -3.3 | -6.4 | 2.7 | -19.4 | -14.2 | /
CCOC(=O)c1cnc2nc(NCc3ccc(OCc4ccccc4)cc3)[nH]n2c1=O | 7.0 | 70.5* | 3.5 | 0.6 | -1.1 | 91.2* | 0.3 | 0.1
Cc1ccc(C(=O)Nc2ccc(N3CCN(C(=O)c4ccco4)CC3)cc2)c(Cl)c1 | -1.6 | 68.1* | 2.8 | -11.7 | 1.9 | -10.8 | -10.4 | /
COc1cc(C(CC(=O)Nc2ccc(C)cn2)N2Cc3ccccc3C2=O)cc(OC)c1OC (stereo not drawn) | -1.1 | -15.4 | -3.3 | -0.8 | 1.6 | / | / | /
CN1CCN(c2ccc(-c3cccc4nccn34)cn2)CC1 | -19.4 | / | -4.8 | 6.7 | 5.4 | / | / | /
O=C(Cc1ccccc1)c1ccc(N2CCOCC2)cc1 | -7.0 | -7.6 | 0.5 | 4.8 | -0.7 | / | / | /
O=C1c2cccc3cccc(c23)C(=O)N1c1nccs1 | -15.0 | -3.4 | -2.7 | 20.8 | -2.3 | / | / | /
